# Results: ChEMBL document CHEMBL1144657, “Discovery of heterobicyclic templates for novel metabotropic glutamate receptor subtype 5 antagonists” (Bioorg Med Chem Lett, 2007)
# The source made the active and inactive calls. The calls are words filed in the database; no cut-off is given here.
# Target: Metabotropic glutamate receptor 5 (Rattus norvegicus) (UniProt P31424)
# Assay: Displacement of [3H]MPEP from mGluR5 in rat brain membrane at 10 uM
# Assay type: cell membranes
# Method in brief: (§1)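 Binding was measured by the NIMH Psychoactive Drug Screening Program in rat brain membranes, with [3H]MPEP as the mGluR5 radioligand. Single-concentration screens are reported as percent inhibition of [3H]MPEP binding at 10 μM, and some compounds were also tested at 100 μM. For selected compounds, IC50 was determined using a previously published protocol.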
# Metabotropic glutamate receptor 5 (Rattus norvegicus), sequence (P31424 21-1203 limits assumed): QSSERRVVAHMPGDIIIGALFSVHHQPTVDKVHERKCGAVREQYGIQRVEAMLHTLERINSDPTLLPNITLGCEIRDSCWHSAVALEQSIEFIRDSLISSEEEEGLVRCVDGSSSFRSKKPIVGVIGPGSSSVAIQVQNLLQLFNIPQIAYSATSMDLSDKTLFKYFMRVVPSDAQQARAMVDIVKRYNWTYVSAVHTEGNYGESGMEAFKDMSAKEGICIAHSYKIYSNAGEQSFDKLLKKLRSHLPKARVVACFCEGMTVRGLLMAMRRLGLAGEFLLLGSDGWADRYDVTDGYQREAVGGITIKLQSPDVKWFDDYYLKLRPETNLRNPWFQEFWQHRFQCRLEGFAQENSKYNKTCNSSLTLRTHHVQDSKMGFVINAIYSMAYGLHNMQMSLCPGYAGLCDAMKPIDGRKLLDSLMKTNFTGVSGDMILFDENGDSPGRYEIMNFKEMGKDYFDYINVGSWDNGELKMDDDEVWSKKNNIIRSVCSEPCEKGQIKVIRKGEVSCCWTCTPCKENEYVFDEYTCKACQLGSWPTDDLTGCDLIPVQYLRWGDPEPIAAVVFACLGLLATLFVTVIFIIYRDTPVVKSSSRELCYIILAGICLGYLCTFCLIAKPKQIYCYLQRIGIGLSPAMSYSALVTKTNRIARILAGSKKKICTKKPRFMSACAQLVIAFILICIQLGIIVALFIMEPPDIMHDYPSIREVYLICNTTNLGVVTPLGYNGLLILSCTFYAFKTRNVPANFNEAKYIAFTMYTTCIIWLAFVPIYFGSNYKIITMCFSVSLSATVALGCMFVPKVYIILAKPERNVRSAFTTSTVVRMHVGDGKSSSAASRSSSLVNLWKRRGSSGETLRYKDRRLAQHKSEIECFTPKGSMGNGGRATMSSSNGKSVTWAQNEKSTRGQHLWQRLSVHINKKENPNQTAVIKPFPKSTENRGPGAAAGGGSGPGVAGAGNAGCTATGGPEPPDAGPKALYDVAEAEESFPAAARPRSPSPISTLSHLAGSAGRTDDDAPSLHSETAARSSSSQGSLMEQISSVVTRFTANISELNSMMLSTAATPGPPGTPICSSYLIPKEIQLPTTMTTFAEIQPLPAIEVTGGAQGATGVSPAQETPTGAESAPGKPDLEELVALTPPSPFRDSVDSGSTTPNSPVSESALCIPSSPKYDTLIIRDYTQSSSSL
row,Compound,Activity [%]
1,Cc1nc2nc(-c3ccccc3)sc2cc1-c1cccc(Cl)c1,1
2,Cc1ccc2ccc(-c3ccccc3)cc2n1,50
3,Cc1cccc(-c2ccc3sc(C)nc3c2)n1,17
4,Cc1ccc2nc(-c3ccccc3)n(CC3CC3)c2n1,< 1
5,Cc1ccc2ccc(-c3ccccn3)cc2n1,28
6,Cc1ccc2nc(-c3ccccc3)n(C)c2n1,< 1
7,Cc1nc2nc(-c3ccccc3)sc2cc1Br,1
8,Cc1nc2nc(-c3ccccc3)sc2cc1-c1ccc(F)cc1,3
9,COc1ccnc(-c2ccc3sc(C)nc3c2)n1,39
10,Cc1nc2nc(-c3ccccc3)sc2cc1-c1cccc(C#N)c1,13
11,Cc1ccc2ccc(-c3cccs3)cc2n1,< 1
12,Cc1nc2cc(-c3ncccn3)ccc2s1,29
13,Cc1ccc2sc(-c3ccccc3)nc2n1,16
14,Cc1ccc(-c2ccc3ccc(C)nc3c2)nc1,9
15,COc1cc2sc(-c3ccccc3)nc2nc1C,< 1
16,Cc1ccc2ccc(-c3ncc(F)cn3)cc2n1,> 1

# Target: Metabotropic glutamate receptor 5 (Rattus norvegicus) (UniProt P31424)
# Assay: Displacement of [3H]MPEP from mGluR5 in rat brain membrane at 100 uM
# Assay type: cell membranes
# Method in brief: as §1
row,Compound,Activity
1,Cc1nc2cc(-c3ccc(F)cc3)ccc2s1,inactive
2,Cc1nc2cc(-c3ccccc3)ccc2s1,inactive

# Target: Metabotropic glutamate receptor 5 (Rattus norvegicus, UniProt P31424)
# Sequence (P31424 whole entry): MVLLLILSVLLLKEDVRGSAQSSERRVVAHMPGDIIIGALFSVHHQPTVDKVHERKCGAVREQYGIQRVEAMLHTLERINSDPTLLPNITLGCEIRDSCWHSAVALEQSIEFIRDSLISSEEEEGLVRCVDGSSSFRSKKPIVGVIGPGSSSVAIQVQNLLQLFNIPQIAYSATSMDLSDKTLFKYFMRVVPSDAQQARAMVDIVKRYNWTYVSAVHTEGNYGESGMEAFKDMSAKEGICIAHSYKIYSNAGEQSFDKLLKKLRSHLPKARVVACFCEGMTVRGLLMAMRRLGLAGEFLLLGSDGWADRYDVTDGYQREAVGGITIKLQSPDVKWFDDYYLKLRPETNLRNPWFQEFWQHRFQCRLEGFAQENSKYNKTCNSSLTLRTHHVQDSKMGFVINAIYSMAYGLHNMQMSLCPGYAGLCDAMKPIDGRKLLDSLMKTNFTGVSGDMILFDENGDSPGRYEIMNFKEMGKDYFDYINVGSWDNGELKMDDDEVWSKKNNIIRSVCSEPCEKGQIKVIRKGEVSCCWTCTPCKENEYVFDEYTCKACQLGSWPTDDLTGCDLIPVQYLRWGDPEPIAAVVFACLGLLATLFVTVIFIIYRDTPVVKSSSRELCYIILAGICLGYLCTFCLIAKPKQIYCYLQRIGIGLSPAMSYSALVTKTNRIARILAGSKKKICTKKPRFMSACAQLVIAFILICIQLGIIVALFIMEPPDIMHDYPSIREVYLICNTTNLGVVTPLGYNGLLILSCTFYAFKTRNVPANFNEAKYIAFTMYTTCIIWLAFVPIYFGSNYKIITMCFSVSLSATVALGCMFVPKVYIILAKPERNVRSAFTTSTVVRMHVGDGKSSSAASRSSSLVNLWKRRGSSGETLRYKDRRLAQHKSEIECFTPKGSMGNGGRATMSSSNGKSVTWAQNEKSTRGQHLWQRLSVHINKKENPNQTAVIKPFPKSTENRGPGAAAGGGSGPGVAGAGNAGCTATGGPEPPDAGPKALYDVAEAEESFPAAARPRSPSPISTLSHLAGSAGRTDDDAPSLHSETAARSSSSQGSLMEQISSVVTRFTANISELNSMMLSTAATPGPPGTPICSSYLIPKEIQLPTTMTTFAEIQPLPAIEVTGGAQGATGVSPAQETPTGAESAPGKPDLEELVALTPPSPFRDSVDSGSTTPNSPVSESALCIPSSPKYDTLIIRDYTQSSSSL
# Assay: Displacement of [3H]MPEP from mGluR5 in rat brain membrane
# Assay type: cell membranes
Compound,IC50 [µM],Ki [µM]
Cc1nc2cc(-c3cccc(Cl)c3)ccc2s1,43.4,–
Cc1nc2nc(-c3ccccc3)sc2cc1-c1cccs1,–,> 10
Cc1nc2cc(-c3cccc(C#N)c3)ccc2s1,–,2.1
Cc1ccc2ccc(-c3cnccn3)cc2n1,–,> 60
COc1ccnc(-c2ccc3ccc(C)nc3c2)n1,–,1.55
Cc1cc(C)nc(-c2ccc3ccc(C)nc3c2)n1,–,2.09
COc1cc(OC)nc(-c2ccc3ccc(C)nc3c2)n1,–,5.43
Cc1ccc2c(n1)nc(-c1ccccc1)n2Cc1ccccc1,–,> 10
Cc1nc2nc(-c3ccccc3)sc2cc1-c1ccccc1,33.5,–
Cc1ccc2ccc(-c3ncccn3)cc2n1,–,> 20
Cc1ccc2ccc(-c3cccc(C#N)c3)cc2n1,–,0.11
Cc1ccc2[nH]c(-c3ccccc3)nc2n1,–,> 10
Cc1ccc2nc(-c3ccccc3)n(Cc3ccccc3)c2n1,–,> 10
COc1cccc(-c2ccc3sc(C)nc3c2)c1,43.1,–
